Several values for one entry are separate records, joined by “and”; a condition that tells them apart may be missing. Equal entries are not always repeated.
Tested on: HEK-293T
Test: Multiplex assay against HEK293T
Type: toxicity, cell-based
Details: human, 12 h, 1 µM, compound concentration 1 uM
Procedure, shortened: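 Hoechst33342, BioTracker Green Microtubule Cytoskeleton Dye, MitoTracker Red and Annexin V Alexa Fluor 680 were added to live cells at seeding, and imaging on a CQ1 microscope at 37°C and 5% CO2 followed compound addition. Gating by CellPathfinder machine learning separated cells into Hoechst high-intensity objects or normal cells, then normal cells into healthy, pyknosed or fragmented nuclei, then pyknosed cells into mitotic or apoptotic. Per cents of healthy-nucleus cells are reported for the tubulin, mitochondrial-mass and membrane-permeability phenotypes.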

Structure (SMILES)	Population Apoptotic (%)	Population Fragmented Nuclei (%)	Population Healthy Nuclei (%)	Population Hoechst High Intensity Objects (%)	Population Membrane Permeable-Phenotype (%)	Population Mitochondria Different-Phenotype (%)	Population Mitotic Cells (%)	Population Normal (%)	Population Pyknosed Nuclei (%)	Population Tubulin-Different-Phenotype (%)
CN1CCN(c2nc3cc(C(F)(F)F)ccc3n3cccc23)CC1.O=C(O)/C=C\C(=O)O.O=C(O)/C=C\C(=O)O	37% and 53%	5% and 8%	80% and 77%	10% and 5%	0%	48% and 76%	62% and 46%	89% and 94%	13% and 14%	33% and 35%
CC(C)CNc1nc(N2CCN(CC3CCCOC3)CC2)ncc1C(=O)NCc1ccccc1 (stereo not given)	11.7% and 11.21%	1.89% and 4.9%	–	0.31% and 0%	0%	–	88.3% and 88.79%	99.69% and 100%	53.94% and 81.12%	13.57% and 25%
OCCCNc1cc(-c2ccnc(Nc3cccc(Cl)c3)n2)ccn1	66% and 65%	9% and 8%	66% and 74%	14% and 11%	0%	82% and 88%	33% and 34%	85% and 88%	24% and 16%	75% and 57%
Cc1nn(C)c2nc(NNC(=O)Nc3cc(Cl)nc(Cl)c3)cc(C(C)C)c12	27% and 40%	5%	77% and 81%	5% and 2%	0%	37% and 59%	72% and 60%	94% and 97%	16% and 13%	26% and 25%

Same assay, conditions: human, 12 h, 1 µM, compound concentration 1 uM

Structure (SMILES)	Total Cell Count
CN1CCN(c2nc3cc(C(F)(F)F)ccc3n3cccc23)CC1.O=C(O)/C=C\C(=O)O.O=C(O)/C=C\C(=O)O	438 and 332
CC(C)CNc1nc(N2CCN(CC3CCCOC3)CC2)ncc1C(=O)NCc1ccccc1 (stereo not given)	318 and 143
OCCCNc1cc(-c2ccnc(Nc3cccc(Cl)c3)n2)ccn1	204 and 173
Cc1nn(C)c2nc(NNC(=O)Nc3cc(Cl)nc(Cl)c3)cc(C(C)C)c12	467 and 383

Same assay, conditions: human, 12 h, 10 µM, compound concentration 10 uM

Structure (SMILES)	Population Apoptotic (%)	Population Fragmented Nuclei (%)	Population Healthy Nuclei (%)	Population Hoechst High Intensity Objects (%)	Population Membrane Permeable-Phenotype (%)	Population Mitochondria Different-Phenotype (%)	Population Mitotic Cells (%)	Population Normal (%)	Population Pyknosed Nuclei (%)	Population Tubulin-Different-Phenotype (%)
CN1CCN(c2nc3cc(C(F)(F)F)ccc3n3cccc23)CC1.O=C(O)/C=C\C(=O)O.O=C(O)/C=C\C(=O)O	68% and 64%	7% and 5%	76%	14% and 9%	0%	73% and 89%	31% and 35%	85% and 90%	15% and 18%	64% and 66%
CC(C)CNc1nc(N2CCN(CC3CCCOC3)CC2)ncc1C(=O)NCc1ccccc1 (stereo not given)	30.6% and 27.73%	4.29% and 5.11%	–	1.06% and 0%	0%	23.53% and 63.64%	69.4% and 72.27%	98.94% and 100%	65.36% and 86.86%	85.88% and 81.82%
OCCCNc1cc(-c2ccnc(Nc3cccc(Cl)c3)n2)ccn1	78% and 75%	14%	55% and 67%	30% and 41%	1% and 10%	83% and 85%	21% and 25%	69% and 58%	30% and 18%	80% and 72%
Cc1nn(C)c2nc(NNC(=O)Nc3cc(Cl)nc(Cl)c3)cc(C(C)C)c12	55% and 46%	5% and 4%	61% and 74%	12% and 3%	1%	79% and 84%	44% and 53%	88% and 96%	32% and 21%	80% and 75%

Same assay, conditions: human, 12 h, 10 µM, compound concentration 10 uM

Structure (SMILES)	Total Cell Count
CN1CCN(c2nc3cc(C(F)(F)F)ccc3n3cccc23)CC1.O=C(O)/C=C\C(=O)O.O=C(O)/C=C\C(=O)O	396 and 286
CC(C)CNc1nc(N2CCN(CC3CCCOC3)CC2)ncc1C(=O)NCc1ccccc1 (stereo not given)	283 and 137
OCCCNc1cc(-c2ccnc(Nc3cccc(Cl)c3)n2)ccn1	249 and 224
Cc1nn(C)c2nc(NNC(=O)Nc3cc(Cl)nc(Cl)c3)cc(C(C)C)c12	300 and 396

Same assay, conditions: human, 24 h, 1 µM, compound concentration 1 uM

Structure (SMILES)	Population Apoptotic (%)	Population Fragmented Nuclei (%)	Population Healthy Nuclei (%)	Population Hoechst High Intensity Objects (%)	Population Membrane Permeable-Phenotype (%)	Population Mitochondria Different-Phenotype (%)	Population Mitotic Cells (%)	Population Normal (%)	Population Pyknosed Nuclei (%)	Population Tubulin-Different-Phenotype (%)
CN1CCN(c2nc3cc(C(F)(F)F)ccc3n3cccc23)CC1.O=C(O)/C=C\C(=O)O.O=C(O)/C=C\C(=O)O	33% and 54%	9% and 6%	81% and 83%	6%	1% and 0%	30% and 50%	66% and 45%	93%	9% and 10%	24% and 25%
CC(C)CNc1nc(N2CCN(CC3CCCOC3)CC2)ncc1C(=O)NCc1ccccc1 (stereo not given)	21.51% and 22.81%	1.41% and 5.26%	–	0.2% and 0%	1.89% and 0%	30.6% and 36.67%	78.49% and 77.19%	99.8% and 100%	34.68% and 75%	28.71% and 13.33%
OCCCNc1cc(-c2ccnc(Nc3cccc(Cl)c3)n2)ccn1	91% and 77%	10% and 13%	66% and 76%	14% and 15%	0%	80% and 86%	8% and 22%	85% and 84%	22% and 10%	61%
Cc1nn(C)c2nc(NNC(=O)Nc3cc(Cl)nc(Cl)c3)cc(C(C)C)c12	31%	9% and 6%	78% and 82%	3% and 1%	0%	27% and 37%	68%	96% and 98%	11%	20% and 19%

Same assay, conditions: human, 24 h, 1 µM, compound concentration 1 uM

Structure (SMILES)	Total Cell Count
CN1CCN(c2nc3cc(C(F)(F)F)ccc3n3cccc23)CC1.O=C(O)/C=C\C(=O)O.O=C(O)/C=C\C(=O)O	557 and 390
OCCCNc1cc(-c2ccnc(Nc3cccc(Cl)c3)n2)ccn1	228 and 202
Cc1nn(C)c2nc(NNC(=O)Nc3cc(Cl)nc(Cl)c3)cc(C(C)C)c12	608 and 512

Same assay, conditions: human, 24 h, 10 µM, compound concentration 10 uM

Structure (SMILES)	Population Apoptotic (%)	Population Fragmented Nuclei (%)	Population Healthy Nuclei (%)	Population Hoechst High Intensity Objects (%)	Population Membrane Permeable-Phenotype (%)	Population Mitochondria Different-Phenotype (%)	Population Mitotic Cells (%)	Population Normal (%)	Population Pyknosed Nuclei (%)	Population Tubulin-Different-Phenotype (%)
CN1CCN(c2nc3cc(C(F)(F)F)ccc3n3cccc23)CC1.O=C(O)/C=C\C(=O)O.O=C(O)/C=C\C(=O)O	41% and 63%	8% and 10%	77% and 78%	9% and 7%	0%	65% and 79%	58% and 36%	90% and 92%	13% and 10%	62% and 58%
CC(C)CNc1nc(N2CCN(CC3CCCOC3)CC2)ncc1C(=O)NCc1ccccc1 (stereo not given)	59.41% and 71.68%	4.91% and 5.67%	–	0.61% and 0%	0%	72.86% and 75%	40.59% and 28.32%	99.39% and 100%	52.15% and 80.14%	90.71% and 75%
OCCCNc1cc(-c2ccnc(Nc3cccc(Cl)c3)n2)ccn1	71% and 78%	16% and 15%	44% and 54%	41% and 45%	0% and 3%	85% and 91%	28% and 21%	58% and 54%	38% and 29%	88% and 82%
Cc1nn(C)c2nc(NNC(=O)Nc3cc(Cl)nc(Cl)c3)cc(C(C)C)c12	59% and 55%	10% and 5%	66% and 78%	5%	0%	78% and 80%	40% and 44%	94% and 95%	22% and 16%	74% and 69%

Same assay, conditions: human, 24 h, 10 µM, compound concentration 10 uM

Structure (SMILES)	Total Cell Count
CN1CCN(c2nc3cc(C(F)(F)F)ccc3n3cccc23)CC1.O=C(O)/C=C\C(=O)O.O=C(O)/C=C\C(=O)O	490 and 378
CC(C)CNc1nc(N2CCN(CC3CCCOC3)CC2)ncc1C(=O)NCc1ccccc1 (stereo not given)	328 and 141
OCCCNc1cc(-c2ccnc(Nc3cccc(Cl)c3)n2)ccn1	237 and 207
Cc1nn(C)c2nc(NNC(=O)Nc3cc(Cl)nc(Cl)c3)cc(C(C)C)c12	321 and 440

Same assay, conditions: human, 48 h, 1 µM, compound concentration 1 uM

Structure (SMILES)	Population Apoptotic (%)	Population Fragmented Nuclei (%)	Population Healthy Nuclei (%)	Population Hoechst High Intensity Objects (%)	Population Membrane Permeable-Phenotype (%)	Population Mitochondria Different-Phenotype (%)	Population Mitotic Cells (%)	Population Normal (%)	Population Pyknosed Nuclei (%)	Population Tubulin-Different-Phenotype (%)
CN1CCN(c2nc3cc(C(F)(F)F)ccc3n3cccc23)CC1.O=C(O)/C=C\C(=O)O.O=C(O)/C=C\C(=O)O	20% and 37%	13%	78% and 79%	3% and 5%	2% and 0%	17% and 42%	79% and 62%	96% and 94%	7%	17% and 21%
CC(C)CNc1nc(N2CCN(CC3CCCOC3)CC2)ncc1C(=O)NCc1ccccc1 (stereo not given)	7.95% and 20.65%	1.03% and 6.84%	83.45% and 44.74%	0%	2.71% and 1.18%	49.88% and 61.18%	92.05% and 79.35%	100%	–	–
OCCCNc1cc(-c2ccnc(Nc3cccc(Cl)c3)n2)ccn1	82% and 61%	12% and 17%	51% and 65%	18% and 21%	1% and 0%	88% and 84%	17% and 38%	81% and 78%	35% and 17%	68% and 59%
Cc1nn(C)c2nc(NNC(=O)Nc3cc(Cl)nc(Cl)c3)cc(C(C)C)c12	27% and 18%	12% and 13%	78% and 81%	3% and 2%	1%	17% and 25%	72% and 81%	96% and 97%	9% and 5%	16% and 19%

Same assay, conditions: human, 48 h, 1 µM, compound concentration 1 uM

Structure (SMILES)	Total Cell Count
CN1CCN(c2nc3cc(C(F)(F)F)ccc3n3cccc23)CC1.O=C(O)/C=C\C(=O)O.O=C(O)/C=C\C(=O)O	915 and 535
OCCCNc1cc(-c2ccnc(Nc3cccc(Cl)c3)n2)ccn1	232 and 193
Cc1nn(C)c2nc(NNC(=O)Nc3cc(Cl)nc(Cl)c3)cc(C(C)C)c12	912 and 748

Same assay, conditions: human, 48 h, 10 µM, compound concentration 10 uM

Structure (SMILES)	Population Apoptotic (%)	Population Fragmented Nuclei (%)	Population Healthy Nuclei (%)	Population Hoechst High Intensity Objects (%)	Population Membrane Permeable-Phenotype (%)	Population Mitochondria Different-Phenotype (%)	Population Mitotic Cells (%)	Population Normal (%)	Population Pyknosed Nuclei (%)	Population Tubulin-Different-Phenotype (%)
CN1CCN(c2nc3cc(C(F)(F)F)ccc3n3cccc23)CC1.O=C(O)/C=C\C(=O)O.O=C(O)/C=C\C(=O)O	50% and 52%	15% and 11%	75% and 77%	10% and 12%	2% and 0%	41% and 65%	50% and 47%	89% and 87%	8% and 10%	44% and 56%
CC(C)CNc1nc(N2CCN(CC3CCCOC3)CC2)ncc1C(=O)NCc1ccccc1 (stereo not given)	64.8% and 78.16%	2.93% and 2.01%	60.41% and 39.6%	0.87% and 1.32%	0.97% and 3.39%	96.6% and 88.14%	35.2% and 21.84%	99.13% and 98.68%	36.66% and 58.39%	73.3% and 91.53%
OCCCNc1cc(-c2ccnc(Nc3cccc(Cl)c3)n2)ccn1	71% and 83%	16% and 25%	46%	57% and 56%	1% and 8%	78% and 85%	28% and 16%	42% and 43%	37% and 28%	76% and 79%
Cc1nn(C)c2nc(NNC(=O)Nc3cc(Cl)nc(Cl)c3)cc(C(C)C)c12	62% and 45%	9%	72% and 79%	3% and 4%	0%	82% and 71%	37% and 55%	96% and 95%	18% and 10%	78% and 63%

Same assay, conditions: human, 48 h, 10 µM, compound concentration 10 uM

Structure (SMILES)	Total Cell Count
CN1CCN(c2nc3cc(C(F)(F)F)ccc3n3cccc23)CC1.O=C(O)/C=C\C(=O)O.O=C(O)/C=C\C(=O)O	672 and 472
CC(C)CNc1nc(N2CCN(CC3CCCOC3)CC2)ncc1C(=O)NCc1ccccc1 (stereo not given)	344 and 151
OCCCNc1cc(-c2ccnc(Nc3cccc(Cl)c3)n2)ccn1	262 and 238
Cc1nn(C)c2nc(NNC(=O)Nc3cc(Cl)nc(Cl)c3)cc(C(C)C)c12	387 and 593
